The nature of assay [1]: inhibitors of TNFa-induced NFkB p65 translocation, primary screen, imaging, HUVEC, MLSMR starter and 10KST1 sets (AID 438;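 active means inhibition above 20% together with a positive visual image hit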;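 further: compound added about 3h40 before a 20 min TNFalpha stimulation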;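 on inhibition: signal is the nuclear over cytoplasmic p65 intensity ratio per well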). Conditions: HUVEC TNFa-induced p65 nuclear translocation; cell count: measured here: nuclei count (cytotoxicity indicator), at 2.08 µM; inhibition: at 2 µM, stronger effect = higher value, 0% TNFa-plus-vehicle, 100% no-TNFa wells.
Assay [2] can be described thus: endothelial E-selectin expression blockers – imaging, HUVEC, immunofluorescence, MLSMR starter and 10KST1 sets, primary screen (AID 487;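 active means visually confirmed hit in the image check and inhibition above 20%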;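 on inhibition: signal is fraction of cell area covered by stained E-selectin grains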;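 on nuclei count: 100% = median nuclei count of all wells on the same plate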). To be noted: HUVEC TNFalpha-induced E-selectin immunofluorescence imaging, at 2 µM; inhibition: stronger effect = higher value; nuclei count: measured here: cell number, toxicity.
Assay [3] in a line: Primary imaging screen for DUSP6 inhibitors that restore phospho-Erk in transfected HeLa cells, chemical complementation (AID 609;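 active means compounds giving at least 50% inhibition in the cell-based MKP-3 phosphatase rescue imaging test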;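 on inhibition: phospho-Erk level distribution per well compared with pooled transfected vehicle control wells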). Conditions: HeLa MKP-3 transfected, phospho-Erk imaging KS statistic, at 10 µM, cells stimulated with TPA for 15 min.
Assay [4] deals with Dual specificity protein phosphatase 6 (Homo sapiens) (UniProt Q16828). The assay is described as above. Conditions: HeLa MKP-3 transfected, phospho-Erk imaging KS statistic; at 10 µM; stronger effect = higher value; cells stimulated with TPA for 15 min.
Sequence of Dual specificity protein phosphatase 6 (Homo sapiens) (Q16828 whole entry, looked up): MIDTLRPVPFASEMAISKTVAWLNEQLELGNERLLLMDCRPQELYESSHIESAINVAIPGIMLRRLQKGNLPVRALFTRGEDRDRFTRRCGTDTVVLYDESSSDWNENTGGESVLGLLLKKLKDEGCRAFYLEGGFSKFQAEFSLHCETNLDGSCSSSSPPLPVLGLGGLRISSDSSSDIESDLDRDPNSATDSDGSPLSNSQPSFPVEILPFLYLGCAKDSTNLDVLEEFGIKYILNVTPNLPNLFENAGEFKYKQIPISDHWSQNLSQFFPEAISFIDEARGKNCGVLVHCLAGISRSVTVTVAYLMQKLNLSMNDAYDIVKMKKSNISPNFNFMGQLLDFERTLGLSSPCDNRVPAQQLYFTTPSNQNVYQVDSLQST
Assay [5] has as its target Voltage-gated potassium channel subunit beta-2 (Rattus norvegicus) (UniProt P62483). The assay can be described thus: inhibitors of rat Kvbeta2 reductase activity – biochemical, NADPH fluorescence, primary screen (AID 622;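 active means fluorescence slope higher than the sample average by over 3 SD, cut at about -0.22 in these data, passing the limit was not always enough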;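 further: slope of raw intensity against log time taken from 70 to 1610 s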). Conditions: recombinant KvBeta, 4-cyanobenzaldehyde reduction, at 10 µM, stronger effect = higher value.
Assay [6] shares this target. The assay can be described thus: enhancers of rat Kvbeta2 NADPH turnover – biochemical, NADPH fluorescence, primary screen (AID 623;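 active means NADPH fluorescence slope more negative than the mean of all samples by about 3 SD, 99.7% confidence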;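 further: fluorescence intensity change per second fitted from 20 to 320 s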). Conditions: Recombinant KvBeta, NADPH fluorescence decrease slope, 10 min; at 10 µM; stronger effect = lower value.
In assay [7] the target is Alpha-2C adrenergic receptor (Homo sapiens) (UniProt P18825). The assay can be described thus: compounds altering alpha2C-coupled GIRK flux – cell-based, HEK293 alpha2C/GIRK1/2, thallium flux, primary screen (AID 624;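 active means fluorescence slope after compound addition differing from the mean of all screened samples at 99.7% confidence, in either direction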;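 further: slope of fluorescence ratio to pre-addition baseline per second over 15 to 24 s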). Conditions: thallium flux BTC fluorescence, at 10 µM, actives lie on both sides.
Sequence of Alpha-2C adrenergic receptor (Homo sapiens) (P18825 whole entry, looked up): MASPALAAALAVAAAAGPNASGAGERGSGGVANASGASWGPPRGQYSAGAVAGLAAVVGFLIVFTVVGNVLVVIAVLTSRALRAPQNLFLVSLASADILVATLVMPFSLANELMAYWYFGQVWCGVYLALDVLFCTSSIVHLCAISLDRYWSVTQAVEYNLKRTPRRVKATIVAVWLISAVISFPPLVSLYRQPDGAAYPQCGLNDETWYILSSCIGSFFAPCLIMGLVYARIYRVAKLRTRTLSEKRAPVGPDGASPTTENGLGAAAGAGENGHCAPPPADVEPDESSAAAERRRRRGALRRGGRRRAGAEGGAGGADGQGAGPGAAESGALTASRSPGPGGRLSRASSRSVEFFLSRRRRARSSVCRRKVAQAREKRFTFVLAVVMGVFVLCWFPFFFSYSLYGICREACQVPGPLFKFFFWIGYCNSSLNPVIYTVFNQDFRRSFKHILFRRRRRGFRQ
Assay [8] in a line: inhibitors of larval lipid processing in zebrafish, primary screen, whole organism, PED6 fluorescence, gall bladder and intestine (AID 686).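 Further: larvae 5 to 7 days old with five fish per well; signal comes from phospholipase A2 cleavage of quenched PED6 carried via bile; overnight exposure to compound and PED6 before scoring.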 To be noted: Zebrafish larvae PED6 lipid processing, fluorescence scoring; screened at 20 µM (by protocol). In outline:
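Test system – live zebrafish larvae aged 5-7 days, whole organism · Buffer or medium – E3 fish medium · Reagent – quenched phospholipase substrate PED6, 100 nM final, ingested by larvae · Doses – 20 µM single dose · Incubation – overnight compound and PED6 incubation · Technique – visual fluorescence microscopy scoring of gall bladder, gut · Read-out basis – visual per-well fluorescence inhibition score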

Assay [9] can be described thus: loss of swimming-algae plug formation – whole organism, Chlamydomonas reinhardtii, WT vs cilia-less mutant, absorbance, 96-well, primary screen (AID 463189;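 active means inhibition at or above 50% relative to wild type and mutant plate controls; inactive means inhibition below 50%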;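 further: 0% = wild type cc124 cells in DMSO and 100% = ciliumless bld1 mutant cells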). Conditions: Chlamydomonas reinhardtii gravitaxis, OD600 absorbance, 2 days; at 10 µM; stronger effect = higher value.
Setting [10] is: measured here: cell density z-score.
[11] abbreviates: measured here: nuclear c-Myc green intensity z-score.
The mark [12] stands for this setting: measured here: nuclear pErk red intensity z-score, stronger effect = higher value.

Activity calls are given as the source filed them.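 How the source made its calls, unless noted: active means a full or partial loss of lipid-probe fluorescence in the fish gall bladder, intestine or both, judged by eye; inactive means no fluorescence loss, or compound toxic to the fish.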

Sequence of Voltage-gated potassium channel subunit beta-2 (Rattus norvegicus) (P62483 whole entry, looked up): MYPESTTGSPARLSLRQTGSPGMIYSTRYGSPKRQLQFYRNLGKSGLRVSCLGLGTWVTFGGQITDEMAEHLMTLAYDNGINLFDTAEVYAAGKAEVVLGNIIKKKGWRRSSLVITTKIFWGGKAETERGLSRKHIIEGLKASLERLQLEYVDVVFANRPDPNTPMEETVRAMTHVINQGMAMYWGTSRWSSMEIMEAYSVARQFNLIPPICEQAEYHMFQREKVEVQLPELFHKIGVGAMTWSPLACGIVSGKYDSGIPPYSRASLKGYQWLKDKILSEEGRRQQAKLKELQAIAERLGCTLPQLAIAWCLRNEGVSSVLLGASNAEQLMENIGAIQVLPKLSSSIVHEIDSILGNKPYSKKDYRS

As for `CCOC(=O)C1=C(C(C)=O)C(c2cccnc2)C(C#N)=C(N)O1` (stereo unspecified), the cell count in assay [1] came to 548. The inhibition – broadly, the change of the read-out against control, counted positive when it falls – in [1] is -5.1% (inactive); in assay [2] it was -109% (inactive); in assay [4], 6.04% (inactive); in assay [9] it was 12.1% (inactive). In assay [2], this compound returned a nuclei count of 228%. For the same compound, the z-score in [3] (setting [10]) was 0.844; in assay [3] (setting [11]) it was -1.11; in assay [3] (setting [12]), -0.0919. Also, in [5], the fluorescence slope was -0.369 (inactive). Besides, the NADPH fluorescence slope in [6] was -1e-05 (inactive). Also, the slope in assay [7] is 0.00521 (inactive). Further, the result in assay [8] was inactive.

As for `CCOC(=O)NC(O)C(=O)c1cccs1` (stereo unspecified), the cell count in assay [1] came out at 507. The inhibition was -20.3% (inactive) in assay [1], -205% (inactive) in assay [2], 22.3% (inactive) in assay [4] and 16.4% (inactive) in assay [9]. In assay [2], this compound returned a nuclei count of 153%. For the same compound, the z-score in assay [3] (setting [10]) is 1.4; in assay [3] (setting [11]), -0.239; in assay [3] (setting [12]), -0.163. Further, the fluorescence slope in [5] is -0.5 (inactive). For the same compound, the NADPH fluorescence slope in assay [6] is -0.000158 (inactive). In assay [7], the slope is 0.00426 (inactive). Moreover, the outcome in assay [8] was inactive.

As to `Cc1ccccc1OCC(O)Cn1c(N2CCN(c3ccccc3)CC2)nc2c1c(=O)[nH]c(=O)n2C` (stereo unspecified), the cell count in assay [1] turned out to be 519. Moreover, the inhibition in assay [1] was -0.6% (inactive); in [2], -227% (inactive); in [4], 8.76% (inactive); in assay [9], 22.7% (inactive). This compound also came in with a nuclei count in assay [2] of 134%. In addition, the results for the z-score in [3] (setting [10]), in [3] (setting [11]) and in assay [3] (setting [12]) were -0.379, -1.18 and 0.818, respectively. In assay [5], the fluorescence slope is -0.537 (inactive). For the same compound, the NADPH fluorescence slope in assay [6] was -3.2e-05 (inactive). Further, in assay [7], the slope is 0.00634 (inactive). Moreover, in assay [8], the outcome was inactive.

As to `COc1ccc(Nc2cc(C)nc3ccccc23)cc1`, the cell count in assay [1] stood at 467. Further, the inhibition was -5.2% (inactive) in assay [1], 36% (inactive) in [2], 4.72% (inactive) in [4] and 17.6% (inactive) in assay [9]. Also, in assay [2], the nuclei count is 118%. Also, the z-score is 0.29 in assay [3] (setting [10]), 0.934 in [3] (setting [11]) and -1.53 in [3] (setting [12]). The fluorescence slope in [5] is -0.429 (inactive). Also, in assay [6], the NADPH fluorescence slope is -2.1e-05 (inactive). In addition, in [7], the slope was 0.00465 (inactive). Also, the compound was called inactive in [8].

Take `COc1ccc(/C=N/n2cncn2)cc1CSc1ccccn1`: the cell count in assay [1] was found to be 302. Also, the inhibition is -17.2% (inactive) in assay [1], -137% (inactive) in [2], -2.29% (inactive) in [4] and 27% (inactive) in assay [9]. Moreover, the nuclei count in assay [2] came to 114%. Besides, the z-score in assay [3] (setting [10]) was -0.741; in [3] (setting [11]) it was 0.803; in [3] (setting [12]) it was -0.342. Further, in assay [5], the fluorescence slope was -0.32 (inactive). Further, the NADPH fluorescence slope in assay [6] was 9e-06 (inactive). Moreover, the slope in assay [7] is 0.00478 (inactive). The outcome in assay [8] was inactive.

As for `CCOC(=O)c1c(CN2CCN(C)CC2)n(C)c2cc(Br)c(OC)cc12`, the cell count in assay [1] turned out to be 320. For the same compound, the inhibition is -0.7% (inactive) in [1], -50.3% (inactive) in assay [2], -12.3% (inactive) in assay [4] and 53.1% (active) in assay [9]. In assay [2], this compound yielded a nuclei count of 138%. Besides, the z-score in [3] (setting [10]) is -0.018; in [3] (setting [11]), 0.891; in assay [3] (setting [12]) it was 1.91. Further, the fluorescence slope in assay [5] is -0.462 (inactive). Further, the NADPH fluorescence slope in assay [6] is -0.000148 (inactive). Also, in assay [7], the slope is 0.00634 (inactive). Besides, the result in [8] was inactive.

Regarding `Cc1cccc(C)c1NC(=O)CSCC(=O)c1ccc(O)c(O)c1`, the cell count in assay [1] was found to be 364. Besides, the inhibition is -4.2% (inactive) in [1], -100% (inactive) in [2], 24.7% (inactive) in [4] and -8.43% (inactive) in assay [9]. Also, in assay [2], the nuclei count was determined as 158%. In addition, the results for the z-score in assay [3] (setting [10]), in assay [3] (setting [11]) and in [3] (setting [12]) were 0.118, 0.467 and 0.0935, respectively. Also, the fluorescence slope in [5] is -0.4 (inactive). Further, the NADPH fluorescence slope in assay [6] is -6.4e-05 (inactive). The slope in assay [7] was 0.00773 (inactive). Besides, in assay [8], the result was inactive.

These data come from PubChem BioAssay.
